# According to ChEMBL document CHEMBL3865795, “Design, synthesis and biological evaluation of N-((1-benzyl-1H-1,2,3-triazol-4-yl)methyl)-1,3-diphenyl-1H-pyrazole-4-carboxamides as CDK1/Cdc2 inhibitors” (2016):
# The source made the active and inactive calls. The rule behind the calls is not given here.
# Assays:
# [1] = Antiproliferative activity against human MIAPaCa2 cells after 48 hrs by SRB assay; type: functional; conditions: MIA PaCa-2, 48 h
# How it was run: (§1)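 SRB assay in ATCC-sourced cells grown in DMEM with 10% FBS and penicillin/streptomycin at 37 °C, 5% CO2. Cells were plated at densities set by doubling time and incubated 24 h before dosing. Compounds (DMSO 10 mM stock diluted in medium) were tested at 0.01, 0.1, 1, 10 and 100 µM with 48 h continuous exposure. Cells were fixed in cold 10% TCA and stained with 0.057% SRB; OD was read at 510 nm. GI50 was derived from time-zero, control and test absorbances and reported as the mean of three independent experiments.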
# [2] = Antiproliferative activity against human MCF7 cells after 48 hrs by SRB assay; type: functional; conditions: MCF7, 48 h; how it was run: as §1
# [3] = Antiproliferative activity against human HeLa cells after 48 hrs by SRB assay; type: functional; how it was run: as §1
# [4] = Downregulation of CDK1 in human MCF7 cells at 50 to 100 nM after 48 hrs by Western blot analysis; type: functional, cell-based
# How it was run: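 MCF-7 cells were treated 48 h at 50 or 100 nM and lysed in RIPA buffer. Lysate (50 µg per lane) was resolved on 10% SDS-PAGE and transferred to PVDF. Membranes were BSA-blocked, probed with primary antibody for 24 h and detected by chemiluminescence, with β-actin as loading control.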
# [5] = Cell cycle arrest in human MCF7 cells assessed as accumulation at G2/M phase after 48 hrs by propidium iodide-staining based FACS analysis; type: functional
# How it was run: (§2)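 MCF-7 cells were incubated 48 h with compound at 50 or 100 nM; nocodazole 100 nM was the reference. Untreated and treated cells were harvested, washed in PBS, fixed in ice-cold 70% ethanol, stained with propidium iodide and analysed by flow cytometry for cell-cycle phase distribution.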
# [6] = Cell cycle arrest in human MCF7 cells assessed as reduction in DNA content at G0/G1 phase at 50 to 100 nM after 48 hrs by propidium iodide-staining based FACS analysis; type: functional; how it was run: as §2
# MCF7 [7] = test: Induction of apoptosis in human MCF7 cells assessed as chromatin condensation at 50 to 100 nM after 48 hrs by Hoechst 33242-staining based fluorescence microscopic analysis; type: functional, cell-based
# How it was run: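 MCF-7 cells were seeded at 1×10^5 cells/mL, exposed to compound at 50 or 100 nM, with DMSO vehicle as control. They were fixed in 4% paraformaldehyde for 10 min at 4 °C and stained with Hoechst 33242 (2 µg/mL) for 10 min at room temperature. Nuclear morphology was imaged by fluorescence microscopy in random fields.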
# MCF7 [8] = test: Induction of apoptosis in human MCF7 cells assessed as reduction in mitochondrial membrane potential at 50 to 100 nM after 48 hrs by rhodamine 123-staining based fluorescence microscopic analysis; type: functional, cell-based
# How it was run: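 MCF-7 cells were plated at 1×10^5 cells/mL and allowed to adhere overnight, then treated at 50 or 100 nM. After PBS washes they were loaded with rhodamine 123 (5 µg/ml) for 30 min in the dark at 37 °C. Loss of green fluorescence was assessed by fluorescence microscopy.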
# MCF7 [9] = test: Induction of apoptosis in human MCF7 cells assessed as intracellular ROS generation at 100 nM after 48 hrs by carboxy-DCFDA staining based fluorescence microscopic analysis; type: functional, cell-based
# How it was run: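 MCF-7 cells were plated at 1×10^5 cells/mL, adhered overnight and treated at 50 or 100 nM. Methods and legend state 24 h treatment; the results text states 48 h. Cells were PBS-washed, fixed in 4% paraformaldehyde and exposed to carboxy-DCFDA for 30 min in the dark at room temperature. DCF fluorescence was assessed by fluorescence microscopy.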
# MCF7 [10] = test: Induction of apoptosis in human MCF7 cells assessed as viable cells at 50 nM after 48 hrs by Annexin V FITC/propidium iodide-based FACS analysis (reference value: 93.1 %); type: functional; conditions: MCF7, 48 h, read-out: Activity
# MCF7 [11] = test: Induction of apoptosis in human MCF7 cells assessed as early apoptotic cells at 50 nM after 48 hrs by Annexin V FITC/propidium iodide-based FACS analysis (reference value: 2.4 %); type: functional
# MCF7 [12] = test: Induction of apoptosis in human MCF7 cells assessed as late apoptotic cells at 50 nM after 48 hrs by Annexin V FITC/propidium iodide-based FACS analysis (reference value: 4.2 %); type: functional
# MCF7 [13] = test: Induction of apoptosis in human MCF7 cells assessed as necrotic cells at 50 nM after 48 hrs by Annexin V FITC/propidium iodide-based FACS analysis (reference value: 0.4 %); type: functional
# MCF7 [14] = test: Induction of apoptosis in human MCF7 cells assessed as viable cells at 100 nM after 48 hrs by Annexin V FITC/propidium iodide-based FACS analysis (reference value: 93.1 %); type: functional; conditions: MCF7, 48 h, read-out: Activity
# MCF7 [15] = test: Induction of apoptosis in human MCF7 cells assessed as early apoptotic cells at 100 nM after 48 hrs by Annexin V FITC/propidium iodide-based FACS analysis (reference value: 2.4 %); type: functional
# MCF7 [16] = test: Induction of apoptosis in human MCF7 cells assessed as late apoptotic cells at 100 nM after 48 hrs by Annexin V FITC/propidium iodide-based FACS analysis (reference value: 4.2 %); type: functional
# MCF7 [17] = test: Induction of apoptosis in human MCF7 cells assessed as necrotic cells at 100 nM after 48 hrs by Annexin V FITC/propidium iodide-based FACS analysis (reference value: 0.4 %); type: functional
# MCF7 [18] = test: Induction of apoptosis in human MCF7 cells after 48 hrs by Annexin V FITC/propidium iodide-based FACS analysis; type: functional, cell-based
SMILES,GI50 [1] [nM],GI50 [2] [nM],GI50 [3] [nM],further results
COc1ccc(-c2nn(-c3ccccc3)cc2C(=O)NCc2cn(Cc3ccc(Cl)cc3)nn2)cc1,26300,2900,6400,
COc1ccc(Cn2cc(CNC(=O)c3cn(-c4ccccc4)nc3-c3ccc(Cl)cc3)nn2)cc1OC,9400,> 100000,200,
COc1ccc(Cn2cc(CNC(=O)c3cn(-c4ccccc4)nc3-c3ccccc3)nn2)cc1OC,8200,12600,10800,
O=C(NCc1cn(Cc2ccc(F)cc2)nn1)c1cn(-c2ccccc2)nc1-c1ccc(F)cc1,14300,55300,1200,
COc1cc(Cn2cc(CNC(=O)c3cn(-c4ccccc4)nc3-c3ccc(F)cc3)nn2)cc(OC)c1,190,2500,360,
O=C(NCc1cn(Cc2ccc(C(F)(F)F)cc2)nn1)c1cn(-c2ccccc2)nc1-c1ccccc1,17700,840,1600,
O=C(NCc1cn(Cc2ccc(Cl)cc2)nn1)c1cn(-c2ccccc2)nc1-c1ccc(Cl)cc1,410,28800,470,
COc1ccc(-c2nn(-c3ccccc3)cc2C(=O)NCc2cn(Cc3ccc(C(F)(F)F)cc3)nn2)cc1,> 100000,> 100000,6200,
COc1ccc(-c2nn(-c3ccccc3)cc2C(=O)NCc2cn(Cc3cc(OC)c(OC)c(OC)c3)nn2)cc1,31600,7600,1700,
COc1ccc(-c2nn(-c3ccccc3)cc2C(=O)NCc2cn(Cc3ccc(F)cc3)nn2)cc1,24100,460,500,
COc1ccc(-c2nn(-c3ccccc3)cc2C(=O)NCc2cn(Cc3cc(OC)cc(OC)c3)nn2)cc1,5800,700,12400,
O=C(NCc1cn(Cc2ccc(F)cc2)nn1)c1cn(-c2ccccc2)nc1-c1ccccc1,9600,7000,1600,
O=C(NCc1cn(Cc2ccc(C(F)(F)F)cc2)nn1)c1cn(-c2ccccc2)nc1-c1ccc(Cl)cc1,1100,4900,1900,
COc1cc(Cn2cc(CNC(=O)c3cn(-c4ccccc4)nc3-c3ccc(Cl)cc3)nn2)cc(OC)c1,340,150,730,Activity [4]: Active; Activity [5]: Dose-dependent effect; Activity [6]: Active; Activity (MCF7 [7]): Active; Activity (MCF7 [8]): Active; Activity (MCF7 [9]): Active; viability at 0.05 µM (MCF7 [10]): 83.2%; Activity (MCF7 [11]): 5.6%; Activity (MCF7 [12]): 10.2%; Activity (MCF7 [13]): 0.9%; viability at 0.1 µM (MCF7 [14]): 61.4%; Activity (MCF7 [15]): 7.8%; Activity (MCF7 [16]): 28.6%; Activity (MCF7 [17]): 2.2%; Activity (MCF7 [18]): Dose-dependent effect
O=C(NCc1cn(Cc2ccc(Cl)cc2)nn1)c1cn(-c2ccccc2)nc1-c1ccc(F)cc1,280,130,210,Activity [4]: Active; Activity [5]: Dose-dependent effect; Activity [6]: Active; Activity (MCF7 [7]): Active; Activity (MCF7 [8]): Active; Activity (MCF7 [9]): Active; viability at 0.05 µM (MCF7 [10]): 83.8%; Activity (MCF7 [11]): 5.2%; Activity (MCF7 [12]): 10.3%; Activity (MCF7 [13]): 0.7%; viability at 0.1 µM (MCF7 [14]): 69.3%; Activity (MCF7 [15]): 8.2%; Activity (MCF7 [16]): 20.5%; Activity (MCF7 [17]): 2%; Activity (MCF7 [18]): Dose-dependent effect
COc1ccc(Cn2cc(CNC(=O)c3cn(-c4ccccc4)nc3-c3ccccc3)nn2)cc1,10200,> 100000,6900,
O=C(NCc1cn(Cc2ccc(Cl)cc2)nn1)c1cn(-c2ccccc2)nc1-c1ccccc1,8700,> 100000,600,
COc1ccc(Cn2cc(CNC(=O)c3cn(-c4ccccc4)nc3-c3ccc(F)cc3)nn2)cc1OC,> 100000,> 100000,200,
O=C(NCc1cn(Cc2ccc(C(F)(F)F)cc2)nn1)c1cn(-c2ccccc2)nc1-c1ccc(F)cc1,760,810,250,
COc1ccc(-c2nn(-c3ccccc3)cc2C(=O)NCc2cn(Cc3ccc(OC)c(OC)c3)nn2)cc1,16300,> 100000,800,
COc1ccc(Cn2cc(CNC(=O)c3cn(-c4ccccc4)nc3-c3ccc(OC)cc3)nn2)cc1,2500,22900,450,
COc1cc(Cn2cc(CNC(=O)c3cn(-c4ccccc4)nc3-c3ccc(F)cc3)nn2)cc(OC)c1OC,5200,4300,2100,
COC(=O)Nc1nc2cc(C(=O)c3cccs3)ccc2[nH]1 [NOCODAZOLE],950,940,810,viability at 0.1 µM (MCF7 [14]): 70.5%; Activity (MCF7 [15]): 7.6%; Activity (MCF7 [16]): 20.3%; Activity (MCF7 [17]): 1.6%; Activity (MCF7 [18]): Dose-dependent effect
COc1cc(Cn2cc(CNC(=O)c3cn(-c4ccccc4)nc3-c3ccc(Cl)cc3)nn2)cc(OC)c1OC,3500,2500,100,
COc1cc(Cn2cc(CNC(=O)c3cn(-c4ccccc4)nc3-c3ccccc3)nn2)cc(OC)c1OC,1000,> 100000,> 100000,
COc1ccc(Cn2cc(CNC(=O)c3cn(-c4ccccc4)nc3-c3ccc(F)cc3)nn2)cc1,3700,650,870,
COc1cc(Cn2cc(CNC(=O)c3cn(-c4ccccc4)nc3-c3ccccc3)nn2)cc(OC)c1,190,2400,12200,
O=C(NCc1cn(Cc2ccc(F)cc2)nn1)c1cn(-c2ccccc2)nc1-c1ccc(Cl)cc1,1990,570,2800,
COc1ccc(Cn2cc(CNC(=O)c3cn(-c4ccccc4)nc3-c3ccc(Cl)cc3)nn2)cc1,290,8000,1400,
